In one data set the test system is Pseudomonas fluorescens. The data set can be described thus: Antibacterial activity against Pseudomonas fluorescens at 1024 ug/ml. Type of data set: functional, organism-based. Summed up: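 Broth microdilution against P. fluorescens, samples serially twofold diluted from a top concentration of 1024 µg/mL, two replicates per concentration. Cefotaxim served as positive control.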

The test system of a further data set is Bacillus subtilis. Put plainly: Antibacterial activity against Bacillus subtilis by microdilution assay. It counts as functional. Put shortly:
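Broth microdilution against B. subtilis, samples serially twofold diluted from a 1024 µg/mL start, two replicates per concentration. MIC recorded. Cefotaxim served as positive control. Afterwards, bacteria treated at the MIC were replated on drug-free HNB agar to tell bacteriostatic from bactericidal action.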
For orientation: Dilution methods test growth across graded concentrations, often in twofold steps.

Another data set has as its system 5637. The data set can be described thus: Cytotoxicity against human 5637 cells. Type of data set: functional. Conditions: read-out: LC50 (the source's name).
The next data set deals with Biomphalaria glabrata. The data set can be described thus: Molluscicidal activity against Biomphalaria glabrata. It counts as functional.
A further data set relates to Caenorhabditis elegans. Put plainly: Nematicidal activity against Caenorhabditis elegans at 100 ug/ml. Type of data set: functional, organism-based. Put shortly: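 Caenorhabditis elegans exposed to compound at 50 and 100 µg/mL (n = 60, two replicates per concentration). Scored by increase in worm number and worm movement, graded on a + scale. Pyrantel embonate at 50 µg/mL served as positive control.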

Data set [1] in a line: Toxicity against Oreochromis mossambicus assessed as mortality at 50 ug/ml. Type of data set: organism-based. Conditions: in vivo, read-out: Activity. Put shortly: (§1)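 Tilapia (Oreochromis mossambicus) exposed to the compound in water at 50 or 75 µg/mL. Read-out is percent fish mortality.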
The nature of data set [2]: Toxicity against Oreochromis mossambicus assessed as mortality at 75 ug/ml. It counts as organism-based. Conditions: in vivo, read-out: Activity. Summed up:
as §1

The structures appear in SMILES notation. In brackets after ≈: the same amount, converted by molar mass. Activity calls are given as the source filed them. The calls are words filed in the database; no cut-off is given here.

One may read the MIC as the least concentration at which growth counts as inhibited. A higher MIC goes with a need for much substance.

Consider `O=C1O[C@@H]2[C@@H](OC(=O)c3cc(O)c(O)c(O)c3-c3c1cc(O)c(O)c3O)[C@H](O)O[C@@H]1COC(=O)c3cc(O)c(O)c(O)c3-c3c(O)c(O)c4oc(=O)c5c(c(O)c(O)c6oc(=O)c3c4c65)-c3c(cc(O)c(O)c3O)C(=O)O[C@@H]21` [PUNICALAGIN], for which the result with Pseudomonas fluorescens was inactive. The molecule further yielded an MIC in the data set on Bacillus subtilis of 32 µg/mL (≈ 29.5 µM).

Regarding `O=C1O[C@H]2[C@H](O)[C@@H](CO)OC(O)[C@@H]2OC(=O)c2cc(O)c(O)c(O)c2-c2c1cc(O)c(O)c2O` (stereo partly drawn), the outcome with Pseudomonas fluorescens and with Bacillus subtilis was inactive. Besides, in the data set on 5637, the CC50 was 84.7 µM.

`[H][C@@]12OC(=O)c3cc(O)c(O)c(O)c3-c3c(O)c(O)c4oc(=O)c5cc(O)c(c6oc(=O)c3c4c65)Oc3c(cc(O)c(O)c3O)C(=O)OC[C@@]1([H])OC(O)[C@]1([H])OC(=O)c3cc(O)c(O)c(O)c3-c3c(cc(O)c(O)c3O)C(=O)O[C@@]21[H]` (stereo partly drawn) [ISOTERCHEBULIN]: in the data set on Pseudomonas fluorescens, the outcome was inactive. Also, the LC100 in the data set on Biomphalaria glabrata stood at 60 µg/mL. The outcome in the data set with Caenorhabditis elegans was Active. The mortality at 50 ug/ml in data set [1] amounted to 10%. Also, the mortality at 75 ug/ml in data set [2] is 10%. For the same molecule, the MIC in the data set on Bacillus subtilis amounted to 8 µg/mL (≈ 7.38 µM).

Take `O=C(OC[C@H]1OC(O)[C@H](O)[C@@H](O)[C@@H]1OC(=O)c1cc(O)c(O)c(O)c1-c1c(O)c(O)c2oc(=O)c3cc(O)c(O)c4oc(=O)c1c2c43)c1cc(O)c(O)c(O)c1` (stereo partly drawn) [TERFLAVIN B]: the outcome in the data set on Pseudomonas fluorescens was inactive. Besides, it took 64 µg/mL (≈ 81.6 µM) to inhibit growth with Bacillus subtilis (MIC).

Turning to `O=C1O[C@H]([C@@H]2OC(=O)c3cc(O)c(O)c(O)c3-c3c(O)c(O)c4oc(=O)c5c(c(O)c(O)c6oc(=O)c3c4c65)-c3c(cc(O)c(O)c3O)C(=O)OC[C@H]2O)[C@@H]2OC(=O)c3c(c(O)c(O)c(O)c3[C@H]2O)-c2c1cc(O)c(O)c2O` [PUNICACORTEIN C], the result with Pseudomonas fluorescens was inactive. Further, the CC50 in the data set on 5637 turned out to be 41.4 µM. The MIC with Bacillus subtilis came out at 16 µg/mL (≈ 14.8 µM).

For `O=C(O[C@H]1C(O)O[C@@H]2COC(=O)c3cc(O)c(O)c(O)c3-c3c(O)c(O)c4oc(=O)c5c(c(O)c(O)c6oc(=O)c3c4c65)-c3c(cc(O)c(O)c3O)C(=O)O[C@H]2[C@@H]1O)c1cc(O)c(O)c(O)c1` (stereo partly drawn), the result in the data set with Pseudomonas fluorescens was inactive. Further, the MIC against Bacillus subtilis came out at 8 µg/mL (≈ 8.56 µM).

In turn, `CO/N=C(\C(=O)N[C@@H]1C(=O)N2C(C(=O)O)=C(COC(C)=O)CS[C@H]12)c1csc(N)n1` [CEFOTAXIME] showed an MIC in the data set with Bacillus subtilis of 2 µg/mL (≈ 4.39 µM).

Turning to `O=C1OC[C@H]2OC(O)[C@H](O)[C@@H](O)[C@@H]2OC(=O)c2cc(O)c(O)c(O)c2-c2c(O)c(O)c3oc(=O)c4cc(O)c(c5oc(=O)c2c3c54)Oc2c1cc(O)c(O)c2O` (stereo partly drawn), the result in the data set with Pseudomonas fluorescens was inactive.

Consider `[H][C@@]12COC(=O)c3cc(O)c(O)c(O)c3Oc3c(O)cc4c(=O)oc5c(O)c(O)c(c6c(=O)oc3c4c56)-c3c(cc(O)c(O)c3O)C(=O)O[C@@]1([H])[C@H](O)[C@@H](O)C(O)O2` (stereo partly drawn), for which the MIC against Bacillus subtilis was found to be 8 µg/mL (≈ 10.2 µM).

Consider `O=C(OC[C@H]1OC(O)[C@@H]2OC(=O)c3cc(O)c(O)c(O)c3-c3c(cc(O)c(O)c3O)C(=O)O[C@H]2[C@@H]1OC(=O)c1cc(O)c(O)c(O)c1-c1c(O)c(O)c2oc(=O)c3cc(O)c(O)c4oc(=O)c1c2c43)c1cc(O)c(O)c(O)c1` (stereo partly drawn) [TERFLAVIN A], for which the outcome in the data set with Pseudomonas fluorescens was inactive. Further, it took 64 µg/mL (≈ 58.9 µM) to inhibit growth in the data set with Bacillus subtilis (MIC).

Source of the values: ChEMBL document CHEMBL1150564, “Isoterchebulin and 4,6-O-isoterchebuloyl-D-glucose, novel hydrolyzable tannins from Terminalia macroptera” (J Nat Prod, 2001).
